How the values were obtained:
Format in all cases: functional
[1] = Cytotoxicity against human 184B5 cells after 48 hrs by SRB assay in presence of 3.5 uM 4-(2-chloro-10H-phenoxazin-10-yl)-N,N-diethylbutan-1-amine hydrochloride; conditions: 184B5, 48 h
Method in brief: (§1)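 184B5 immortalized breast epithelial cells were grown in mammary epithelial basal medium with MEGM supplements at 37 °C, 5% CO2. Cells (5000–10,000/well) were preincubated 24 h, then exposed to seven concentrations for 48 h, with the listed partner drug fixed at its stated level. Cells were TCA-fixed, SRB-stained and read at 515–564 nm. Final DMSO was ≤0.1%.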

MDA-MB-231 [2] = experiment: Cytotoxicity against human MDA-MB-231 cells after 48 hrs by SRB assay; conditions: MDA-MB-231, 48 h
Method in brief: (§2)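 Breast cancer cells were grown in RPMI 1640 with 10% FBS and 2 mM L-glutamine at 37 °C, 5% CO2, seeded at 5000–10,000/well and allowed 24 h before dosing. Compounds were given as seven serially diluted concentrations for 48 h, with any partner drug held constant, at ≤0.1% final DMSO. Cells were TCA-fixed, SRB-stained and read at 515–564 nm. GI50 came from a variable-slope sigmoidal fit of growth relative to time-zero and untreated wells; values are means of triplicates from ≥3 experiments.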

MCF7 [3] = experiment: Cytotoxicity against human MCF7 cells after 48 hrs by SRB assay in presence of 0.5 uM 2-morpholino-8-phenyl-4H-chromen-4-one; conditions: MCF7, 48 h; method in brief: as §2
MDA-MB-231 [4] = experiment: Cytotoxicity against human MDA-MB-231 cells after 48 hrs by SRB assay in presence of 0.4 uM 1-(1-(4-(7-phenyl-1H-imidazo[4,5-g]quinoxalin-6-yl)benzyl)piperidin-4-yl)-1H-benzo[d]imidazol-2(3H)-one; method in brief: as §2
MDA-MB-468 [5] = experiment: Cytotoxicity against human MDA-MB-468 cells after 48 hrs by SRB assay; conditions: MDA-MB-468, 48 h; method in brief: as §2
MDA-MB-468 [6] = experiment: Cytotoxicity against human MDA-MB-468 cells after 48 hrs by SRB assay in presence of 0.04 uM (E)-5-(benzo[d]thiazol-2-yl)-3-ethyl-2-(2-(methyl(phenyl)amino)vinyl)-1-phenyl-1H-benzo[d]imidazol-3-ium iodide; conditions: MDA-MB-468, 48 h; method in brief: as §2
MCF7 [7] = experiment: Cytotoxicity against human MCF7 cells after 48 hrs by SRB assay in presence of 0.4 uM 1-(1-(4-(7-phenyl-1H-imidazo[4,5-g]quinoxalin-6-yl)benzyl)piperidin-4-yl)-1H-benzo[d]imidazol-2(3H)-one; method in brief: as §2
MDA-MB-231 [8] = experiment: Cytotoxicity against human MDA-MB-231 cells after 48 hrs by SRB assay in presence of 0.04 uM (E)-5-(benzo[d]thiazol-2-yl)-3-ethyl-2-(2-(methyl(phenyl)amino)vinyl)-1-phenyl-1H-benzo[d]imidazol-3-ium iodide; conditions: MDA-MB-231, 48 h; method in brief: as §2
MDA-MB-468 [9] = experiment: Cytotoxicity against human MDA-MB-468 cells after 48 hrs by SRB assay in presence of 0.4 uM 1-(1-(4-(7-phenyl-1H-imidazo[4,5-g]quinoxalin-6-yl)benzyl)piperidin-4-yl)-1H-benzo[d]imidazol-2(3H)-one; method in brief: as §2
[10] = Cytotoxicity against human 184B5 cells after 48 hrs by SRB assay in presence of 0.04 uM (E)-5-(benzo[d]thiazol-2-yl)-3-ethyl-2-(2-(methyl(phenyl)amino)vinyl)-1-phenyl-1H-benzo[d]imidazol-3-ium iodide; conditions: 184B5, 48 h; method in brief: as §1
MDA-MB-231 [11] = experiment: Cytotoxicity against human MDA-MB-231 cells after 48 hrs by SRB assay in presence of 3.5 uM 4-(2-chloro-10H-phenoxazin-10-yl)-N,N-diethylbutan-1-amine hydrochloride; conditions: MDA-MB-231, 48 h; method in brief: as §2
MCF7 [12] = experiment: Cytotoxicity against human MCF7 cells after 48 hrs by SRB assay in presence of 0.04 uM (E)-5-(benzo[d]thiazol-2-yl)-3-ethyl-2-(2-(methyl(phenyl)amino)vinyl)-1-phenyl-1H-benzo[d]imidazol-3-ium iodide; conditions: MCF7, 48 h; method in brief: as §2
MCF7 [13] = experiment: Cytotoxicity against human MCF7 cells after 48 hrs by SRB assay; conditions: MCF7, 48 h; method in brief: as §2
MDA-MB-468 [14] = experiment: Cytotoxicity against human MDA-MB-468 cells after 48 hrs by SRB assay in presence of 3.5 uM 4-(2-chloro-10H-phenoxazin-10-yl)-N,N-diethylbutan-1-amine hydrochloride; conditions: MDA-MB-468, 48 h; method in brief: as §2
MCF7 [15] = experiment: Cytotoxicity against human MCF7 cells after 48 hrs by SRB assay in presence of 3.5 uM 4-(2-chloro-10H-phenoxazin-10-yl)-N,N-diethylbutan-1-amine hydrochloride; conditions: MCF7, 48 h; method in brief: as §2
MDA-MB-231 [16] = experiment: Cytotoxicity against human MDA-MB-231 cells after 48 hrs by SRB assay in presence of 0.5 uM 2-morpholino-8-phenyl-4H-chromen-4-one; conditions: MDA-MB-231, 48 h; method in brief: as §2
[17] = Cytotoxicity against human 184B5 cells after 48 hrs by SRB assay; conditions: 184B5, 48 h; method in brief: as §1
[18] = Cytotoxicity against human 184B5 cells after 48 hrs by SRB assay in presence of 0.5 uM 2-morpholino-8-phenyl-4H-chromen-4-one; conditions: 184B5, 48 h; method in brief: as §1
[19] = Cytotoxicity against human 184B5 cells after 48 hrs by SRB assay in presence of 0.4 uM 1-(1-(4-(7-phenyl-1H-imidazo[4,5-g]quinoxalin-6-yl)benzyl)piperidin-4-yl)-1H-benzo[d]imidazol-2(3H)-one; method in brief: as §1
MDA-MB-468 [20] = experiment: Cytotoxicity against human MDA-MB-468 cells after 48 hrs by SRB assay in presence of 0.5 uM 2-morpholino-8-phenyl-4H-chromen-4-one; conditions: MDA-MB-468, 48 h; method in brief: as §2

| SMILES | GI50 [1] | GI50 (MDA-MB-231 [2]) | GI50 (MCF7 [3]) | GI50 (MDA-MB-231 [4]) | GI50 (MDA-MB-468 [5]) | GI50 (MDA-MB-468 [6]) | GI50 (MCF7 [7]) | GI50 (MDA-MB-231 [8]) | GI50 (MDA-MB-468 [9]) | GI50 [10] | GI50 (MDA-MB-231 [11]) | GI50 (MCF7 [12]) | GI50 (MCF7 [13]) | GI50 (MDA-MB-468 [14]) | GI50 (MCF7 [15]) | GI50 (MDA-MB-231 [16]) | GI50 [17] | GI50 [18] | GI50 [19] | GI50 (MDA-MB-468 [20]) |
| --- | --- | --- | --- | --- | --- | --- | --- | --- | --- | --- | --- | --- | --- | --- | --- | --- | --- | --- | --- | --- |
| CCCCNc1ccnc2cc(Cl)ccc12 | 19.4 µM | 15.9 µM | 9.55 µM | 8.8 µM | 6.02 µM | 3.95 µM | 5.6 µM | 12.3 µM | 7.09 µM | > 20 µM | 6.5 µM | 10.2 µM | 8.45 µM | 4.3 µM | 11.4 µM | 11.3 µM | 18.4 µM | > 20 µM | 16.6 µM | 7.42 µM |
| CN(C)CCNc1ccnc2cc(F)ccc12 | > 20 µM | 7.08 µM | 2.64 µM | 1.94 µM | 8.73 µM | 4.87 µM | 1.73 µM | 2.5 µM | 4.95 µM | > 20 µM | 2 µM | 2.56 µM | 3.42 µM | 4.61 µM | 3.26 µM | 9.45 µM | 40.4 µM | > 20 µM | > 20 µM | 7.62 µM |
| COc1ccc2c(NCCN(C)C)ccnc2c1 | > 20 µM | – | 2.65 µM | 0.74 µM | 4.8 µM | 5.85 µM | 1.82 µM | 4.49 µM | 5.91 µM | > 20 µM | 1.24 µM | 3.54 µM | 3.89 µM | 5.66 µM | 3.66 µM | 9.45 µM | 44.6 µM | > 20 µM | > 20 µM | 7.62 µM |
| CCCCNc1ccnc2cc(F)ccc12 | 8.19 µM | 6.32 µM | 3.17 µM | 5.63 µM | 1.41 µM | 2.69 µM | 1.63 µM | 7.25 µM | 2.09 µM | 12.4 µM | 3.74 µM | 5.78 µM | 1.98 µM | 1.44 µM | 3.7 µM | 12.3 µM | 18.7 µM | 12.5 µM | 14.9 µM | 3.5 µM |
| CN(C)CCNc1ccnc2cc(Cl)ccc12 | > 20 µM | 8.59 µM | 7.54 µM | 2.87 µM | 13.3 µM | 3.43 µM | 3.32 µM | 5.66 µM | 6.5 µM | > 20 µM | 0.74 µM | 4.96 µM | 15.4 µM | 3.24 µM | 7.37 µM | 9.88 µM | 44.5 µM | > 20 µM | > 20 µM | 19.3 µM |
| CCN(CC)CCCC(C)Nc1ccnc2cc(Cl)ccc12 (stereo unspecified) [CHLOROQUINE PHOSPHATE] | > 20 µM | – | 7.71 µM | 12.6 µM | – | 6.53 µM | 5.51 µM | 8.33 µM | 6.83 µM | > 20 µM | 6.08 µM | 7.54 µM | – | 2.81 µM | 11.8 µM | 18.8 µM | 76.1 µM | > 20 µM | > 20 µM | 9.14 µM |
